≈ marks a conversion by molar mass, not a printed value.
Tests used:
[1] = Aqueous solubility in 25 mM N-glycyl-glycine and 10 mM MgSO4 (pH 7.8); type: physicochemical; settings: 25 mM N-glycyl-glycine and 10 mM MgSO4 buffer, read-out: S
How it was run: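 Diol solubility measured at 25 ± 1 °C in pH 7.8 buffer (25 mM N-glycylglycine, 10 mM MgSO4), a modified Curry method; dissolved diol quantified by inhibition of firefly luciferase. Values mean ± SE.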

[2] = Headecane/water partition coefficient expressed as the equilibrium ratio of the molar concentration in n-hexadecane to that in the buffer; type: physicochemical
How it was run: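 Molar partition between n-hexadecane and pH 7.8 glycylglycine/MgSO4 buffer at 25 ± 1 °C; aqueous diol measured by luciferase method; at least five independent determinations per diol; mean ± SE.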

[3] = Concentration which inhibits luciferase activity by 50% when the luciferon concentration is at its Km; parameters: species or system Lampyridae
How it was run: (§1)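 Luciferase purified from Photinus pyralis lanterns by affinity chromatography; light-emission assay at 25 ± 1 °C with 2 mM ATP, competitive versus luciferin. Diols added in ethanol (final 23 mM, also in controls). Triplicate activities at ~5 diol levels each paired with control; Ki by weighted least squares from ~15 estimates; EC50 = 2Ki at luciferin Km.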

[4] = Inhibition constant for firefly luciferase was evaluated; parameters: species or system Lampyridae; how it was run: as §1
[5] = Concentration which anesthetizes 50% of a population of Rana temporaria tadpoles at 20 degrees Centigrade; type: functional, frog
How it was run: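 Rana temporaria tadpoles (20–25 mm) at 20 ± 1 °C, six per beaker in 7–10 beakers of tap water with graded diol. Endpoint: no reflex to gentle glass-rod tap on side or snout, tested every 15 min up to 2 h; Waud dose–response analysis. Convulsing tadpoles excluded.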

| solubility [1] | Khd [2] | EC50 [3] | Ki [4] | EC50 [5] | SMILES |
| --- | --- | --- | --- | --- | --- |
| 725 µM (≈ 204 µg/mL) | 13 | 0.88 µM | 0.44 µM | 34 µM | OCCCCCCCCCCC(Br)CO (stereo not given) |
| 95 µM (≈ 19.2 µg/mL) | 4.7 | 1.54 µM | 0.77 µM | 39 µM | OCCCCCCCCCCCCO |
| 800 µM (≈ 225 µg/mL) | 3.1 | 1.74 µM | 0.87 µM | 56 µM | OCCCCCCCCCC(Br)CCO (stereo not given) |
| 2260 µM (≈ 636 µg/mL) | 0.32 | 29.2 µM | 14.6 µM | 97 µM | OCCCCCCC(Br)CCCCCO (stereo not given) |
| 2340 µM (≈ 658 µg/mL) | 0.9 | 7.38 µM | 3.69 µM | 29 µM | OCCCCCCCC(Br)CCCCO (stereo not given) |

Reference: ChEMBL document CHEMBL1126662, “Synthesis and use of the n-bromododecane-1,12-diols as conformational probes for general anesthetic target sites” (J Med Chem, 1993)
